# Measurements taken from ChEMBL document CHEMBL3739264, “Synthesis and bio-evaluation of novel quinolino-stilbene derivatives as potential anticancer agents” (Bioorg Med Chem, 2015).
# pIC50: −log10 of the molar value. The source made the active and inactive calls. The rule behind the calls is not given here.
# Columns and labels:
# HeLa [1] = assay: Cell cycle arrest in human HeLa cells assessed as accumulation at sub-G1 phase at 6 uM after 24 hrs by flow cytometry analysis relative to control; format: functional
# Procedure, shortened: (§1)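 About 1 × 10^6 cells per plate seeded overnight, then treated with compound and harvested at set times. Cells fixed in 75% ethanol at -20°C for 12-24 h and stained 1 h with 100 µg/ml PI, 100 µg/ml RNase A and 0.3% NP-40 in PBS. DNA content measured by flow cytometry; phase fractions compared with sham-treated cells.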
# HeLa [2] = assay: Cell cycle arrest in human HeLa cells assessed as accumulation at S phase at 6 uM after 24 hrs by flow cytometry analysis relative to control; format: functional; procedure, shortened: as §1
# HeLa [3] = assay: Cell cycle arrest in human HeLa cells assessed as accumulation at sub-G1 phase at 6 uM after 72 hrs by flow cytometry analysis relative to control; format: functional; procedure, shortened: as §1
# MDA-MB-231 [4] = assay: Cell cycle arrest in human MDA-MB-231 cells assessed as accumulation at sub-G1 phase at 6 uM after 12 hrs by flow cytometry analysis relative to control; format: functional
# Procedure, shortened: (§2)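 Cells seeded overnight at about 1 × 10^6 per plate, treated next morning, and harvested at set times. Fixed in 75% ethanol at -20°C for 12-24 h, then stained 1 h in PBS with 0.3% NP-40, 100 µg/ml RNase A and 100 µg/ml propidium iodide. Phase distribution read from DNA content by flow cytometry against sham-treated cells.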
# MDA-MB-231 [5] = assay: Cell cycle arrest in human MDA-MB-231 cells assessed as accumulation at G2/M phase at 6 uM after 12 hrs by flow cytometry analysis relative to control; format: functional; procedure, shortened: as §1
# MDA-MB-231 [6] = assay: Cell cycle arrest in human MDA-MB-231 cells assessed as accumulation at S phase at 6 uM after 24 hrs by flow cytometry analysis relative to control; format: functional; procedure, shortened: as §1
# MDA-MB-231 [7] = assay: Cell cycle arrest in human MDA-MB-231 cells assessed as accumulation at G2/M phase at 6 uM after 24 hrs by flow cytometry analysis relative to control; format: functional; procedure, shortened: as §1
# MDA-MB-231 [8] = assay: Cell cycle arrest in human MDA-MB-231 cells assessed as accumulation at G0-G1 phase at 6 uM after 48 hrs by flow cytometry analysis relative to control; format: functional; procedure, shortened: as §1
# MDA-MB-231 [9] = assay: Cell cycle arrest in human MDA-MB-231 cells assessed as accumulation at sub-G1 phase at 6 uM after 72 hrs by flow cytometry analysis relative to control; format: functional; procedure, shortened: as §2
# MDA-MB-231 [10] = assay: Cell cycle arrest in human MDA-MB-231 cells assessed as accumulation at G0-G1 phase at 6 uM after 72 hrs by flow cytometry analysis relative to control; format: functional; procedure, shortened: as §1
# [11] = Cell cycle arrest in human MCF10A cells assessed as accumulation at S phase at 6 uM after 12 hrs by flow cytometry analysis relative to control; format: functional, cell-based; conditions: MCF-10A; procedure, shortened: as §1
# [12] = Cell cycle arrest in human MCF10A cells assessed as accumulation at G0-G1 phase at 6 uM after 24 hrs by flow cytometry analysis relative to control; format: functional, cell-based; conditions: MCF-10A; procedure, shortened: as §1
# [13] = Cell cycle arrest in human MCF10A cells assessed as accumulation at S phase at 6 uM after 24 hrs by flow cytometry analysis relative to control; format: functional, cell-based; conditions: MCF-10A; procedure, shortened: as §1
# [14] = Cell cycle arrest in human MCF10A cells assessed as accumulation at G0-G1 phase at 6 uM after 48 hrs by flow cytometry analysis relative to control; format: functional, cell-based; conditions: MCF-10A; procedure, shortened: as §1
# [15] = Cell cycle arrest in human MCF10A cells assessed as accumulation at S phase at 6 uM after 48 hrs by flow cytometry analysis relative to control; format: functional, cell-based; conditions: MCF-10A; procedure, shortened: as §1
# [16] = Cell cycle arrest in human MCF10A cells assessed as accumulation at G2/M phase at 6 uM after 48 hrs by flow cytometry analysis relative to control; format: functional, cell-based; conditions: MCF-10A; procedure, shortened: as §1
# [17] = Cell cycle arrest in human MCF10A cells assessed as accumulation at G0-G1 phase at 6 uM after 72 hrs by flow cytometry analysis relative to control; format: functional, cell-based; conditions: MCF-10A; procedure, shortened: as §1
# [18] = Cell cycle arrest in human MCF10A cells assessed as accumulation at S phase at 6 uM after 72 hrs by flow cytometry analysis relative to control; format: functional, cell-based; conditions: MCF-10A; procedure, shortened: as §1
# [19] = Cell cycle arrest in human MCF10A cells assessed as accumulation at G2/M phase at 6 uM after 72 hrs by flow cytometry analysis relative to control; format: functional, cell-based; conditions: MCF-10A; procedure, shortened: as §1
# HeLa [20] = assay: Induction of DNA damage in human HeLa cells at 6 uM after 48 hrs by immunostaining; format: functional, cell-based
# Procedure, shortened: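 γH2A.X (phospho-Ser139) immunostaining, with HeLa at 6 µM for 24 or 48 h and MDA-MB468 at 1 µM. Cells on coverslips fixed and permeabilized in ice-cold methanol at -20°C. Blocked in 1% FBS, primary antibody 1:200 overnight at 4°C, then fluorophore-conjugated secondary 1 h. DNA counterstained with DRAQ5.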
# HeLa [21] = assay: Increase of histone 3 phosphorylation at Ser10 level in human HeLa cells at 6 uM after 48 hrs by Western blot analysis; format: functional, cell-based
# Procedure, shortened: (§3)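 HeLa cells were sham-treated or given 6 µM and collected at set times. Lysed on ice in Tris pH 7.4/NaCl/EDTA/1% Triton X-100 with PMSF and protease inhibitors. 30-40 µg protein run on 8 or 10% gels, blotted to PVDF, probed overnight at 4°C and detected by ECL. Band levels normalized to GAPDH.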
# HeLa [22] = assay: Increase of cyclin-B level in human HeLa cells at 6 uM after 48 hrs by Western blot analysis; format: functional, cell-based; procedure, shortened: as §3
# HeLa [23] = assay: Induction of apoptosis in human HeLa cells assessed as increase of PARP cleavage at 6 uM after 48 hrs by Western blot analysis; format: functional, cell-based; procedure, shortened: as §3
# HeLa [24] = assay: Induction of mitosis arrest in human HeLa cells assessed as disoriented tubulin structure at 6 uM after 12 hrs using DAPI staining by immunofluorescence microscopic analysis; format: functional, cell-based
# Procedure, shortened: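 HeLa cells on coverslips treated 12 h, fixed in ice-cold methanol at -20°C. Stained with anti-α-tubulin and anti-lamin A (primary 1:200 overnight at 4°C, fluorescent secondary 1 h) and DAPI for DNA. Mitotic morphology scored by fluorescence microscopy.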
# HeLa [25] = assay: Antiproliferative activity against human HeLa cells after 72 hrs by SRB assay; format: functional, cell-based
# Procedure, shortened: (§4)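 Cells seeded at 4,000-5,000/well for 16 h, then exposed 72 h to serial dilutions of compound in DMSO; sham DMSO as 100% and TCA-treated wells as 0%. Fixed in 10% TCA at 4°C for 1 h, stained with 0.4% SRB for 30 min, dye solubilised in 10 mmol Tris pH 10.5, read at 540 nm. IC50 from sigmoidal dose-response curves; two biological replicates, four technical each.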
# MDA-MB-231 [26] = assay: Antiproliferative activity against human MDA-MB-231 cells after 72 hrs by SRB assay; format: functional, cell-based; conditions: MDA-MB-231, 72 h; procedure, shortened: as §4
# MDA-MB-468 = assay: Antiproliferative activity against human MDA-MB-468 cells after 72 hrs by SRB assay; format: functional, cell-based; conditions: MDA-MB-468, 72 h; procedure, shortened: as §4
# [27] = Antiproliferative activity against human 184B5 cells after 72 hrs by SRB assay; format: cell-based; conditions: 184B5, 72 h; procedure, shortened: as §4
# HeLa [28] = assay: Cell cycle arrest in human HeLa cells assessed as accumulation at S phase at 6 uM after 12 hrs by flow cytometry analysis relative to control; format: functional; procedure, shortened: as §1
# HeLa [29] = assay: Cell cycle arrest in human HeLa cells assessed as accumulation at G2/M phase at 6 uM after 12 hrs by flow cytometry analysis relative to control; format: functional; procedure, shortened: as §1
smiles,measurement,setting,value
FC(F)(F)c1cccc(/C=C\c2cc3ccccc3nc2Cl)c1,Activity,HeLa [1],17.8%
same,Activity,HeLa [2],8.1%
same,Activity,HeLa [3],46%
same,Activity,MDA-MB-231 [4],8.5%
same,Activity,MDA-MB-231 [5],47.4%
same,Activity,MDA-MB-231 [6],10.8%
same,Activity,MDA-MB-231 [7],38.3%
same,Activity,MDA-MB-231 [8],36.3%
same,Activity,MDA-MB-231 [9],31.3%
same,Activity,MDA-MB-231 [10],34.6%
same,Activity,[11],52.9%
same,Activity,[12],49.2%
same,Activity,[13],34.3%
same,Activity,[14],63.6%
same,Activity,[15],17.9%
same,Activity,[16],6.2%
same,Activity,[17],70.6%
same,Activity,[18],12.1%
same,Activity,[19],4.9%
same,Activity,HeLa [20],inactive
same,Activity,HeLa [21],Active
same,Activity,HeLa [22],Active
same,Activity,HeLa [23],Active
same,Activity,HeLa [24],Active
same,pIC50,HeLa [25],5.55
same,pIC50,MDA-MB-231 [26],5.43
same,pIC50,MDA-MB-468,5.43
same,pIC50,[27],5.21
same,Activity,HeLa [28],8.9%
same,Activity,HeLa [29],78.9%
